Data on 20 compounds can be found in ChEMBL document CHEMBL4422662, “Chemical Control of Mammalian Circadian Behavior through Dual Inhibition of Casein Kinase Iα and δ” (J Med Chem, 2019).

Usually IC50 stands for the concentration needed to halve the response being measured. Broadly, the inhibition is how much of the control response was suppressed.

For assay [1], the target named is T1, Casein kinase I isoform alpha/delta (Homo sapiens) (UniProt P48730+P48729). Put plainly: Inhibition of CK1alpha/CK1delta in human U2OS cells co-expressing Bmal1-dLuc assessed as modulation circadian clock by measuring drug level causing 1 hr circadian period lengthening measured every 100 mins by luminescence assay. The assay is classed as cell-based. In short, it runs like this:
(§1)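 Bmal1-dLuc U2OS cells seeded at 2000 per well and grown 2 days in DMEM/10% FBS. Explant medium with 1 mM luciferin, 10 mM HEPES and 2% B27 (pH 7.2) added, with compounds at 8 μM to 1 nM (3-fold dilutions, final 0.7% DMSO). Luminescence read every 100 min. Period obtained by curve fitting, excluding the first 20 h. Value is the concentration giving the stated lengthening; mean of at least two independent determinations.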

The target in assay [2] is T1, Casein kinase I isoform alpha/delta (Homo sapiens). The assay can be described thus: Inhibition of CK1alpha/CK1delta in human U2OS cells co-expressing Bmal1-dLuc assessed as modulation circadian clock by measuring drug level causing 5 hrs circadian period lengthening measured every 100 mins by luminescence assay. Format: cell-based. The procedure, abridged:
as §1

Assay [3] concerns the target T2, Cyclin-dependent kinase 2 (Homo sapiens, UniProt P24941). The assay can be described thus: Inhibition of CDK2 (unknown origin) after 3 hrs by kinase-glo luminescent assay relative to control. Background: Kinase-Glo measures the ATP left after a reaction by luminescence.
Assay [4] concerns the target T3, Casein kinase I isoform alpha-like (Homo sapiens) (UniProt Q8N752).
T3 sequence (whole entry): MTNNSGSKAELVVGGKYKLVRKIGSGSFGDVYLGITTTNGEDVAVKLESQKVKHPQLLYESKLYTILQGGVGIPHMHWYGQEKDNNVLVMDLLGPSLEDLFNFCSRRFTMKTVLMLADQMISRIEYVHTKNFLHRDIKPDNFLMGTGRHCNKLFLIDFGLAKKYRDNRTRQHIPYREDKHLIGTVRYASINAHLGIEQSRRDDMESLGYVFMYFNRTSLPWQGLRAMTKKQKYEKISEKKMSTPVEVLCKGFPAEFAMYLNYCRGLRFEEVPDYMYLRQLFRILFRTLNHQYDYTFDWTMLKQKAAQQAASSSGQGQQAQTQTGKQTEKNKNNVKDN
The assay can be described thus: Inhibition of CK1alpha-like protein (unknown origin) at 5 uM relative to control.

The target of assay [5] is T4, Casein kinase I isoform alpha (Homo sapiens, UniProt P48729). Put plainly: Inhibition of CK1apha (unknown origin) at 5 uM relative to control.
Target sequence in this assay (P48729 2-337 limits assumed): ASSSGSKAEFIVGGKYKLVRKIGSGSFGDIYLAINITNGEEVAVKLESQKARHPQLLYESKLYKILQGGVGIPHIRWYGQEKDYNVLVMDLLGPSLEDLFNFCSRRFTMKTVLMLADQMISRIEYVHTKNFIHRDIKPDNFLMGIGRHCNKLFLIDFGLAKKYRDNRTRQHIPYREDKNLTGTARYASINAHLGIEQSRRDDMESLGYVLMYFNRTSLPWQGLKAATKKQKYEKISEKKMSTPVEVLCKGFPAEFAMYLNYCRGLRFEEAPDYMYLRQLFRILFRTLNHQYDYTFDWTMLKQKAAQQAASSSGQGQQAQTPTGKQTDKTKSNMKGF
In assay [6] the target is Cyclin-dependent kinase 6 (Homo sapiens) (UniProt Q00534). The assay can be described thus: Inhibition of CDK6 (unknown origin) at 5 uM relative to control.
The target in assay [7] is T5, Casein kinase I isoform delta (Homo sapiens, UniProt P48730). Put plainly: Inhibition of recombinant N-terminal human GST-tagged CK1delta (1 to 294 residues) expressed in Escherichia coli using RKKKAEpSVASLTSQCSYSS peptide as substrate after 3 hrs by kinase-glo luminescent assay relative to control. The procedure, abridged: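 CKI buffer: 40 mM Tris, 10 mM MgCl2, 0.5 mM DTT, 0.1 mg/mL BSA, pH 7.5. Compound added first (final 5% DMSO), then ATP to a final 5 μM. Incubated 30 °C for 3 h; remaining ATP read by Kinase-Glo luminescence.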
Target sequence in this assay (P48730 whole entry, the tested form may be a part, canonical isoform): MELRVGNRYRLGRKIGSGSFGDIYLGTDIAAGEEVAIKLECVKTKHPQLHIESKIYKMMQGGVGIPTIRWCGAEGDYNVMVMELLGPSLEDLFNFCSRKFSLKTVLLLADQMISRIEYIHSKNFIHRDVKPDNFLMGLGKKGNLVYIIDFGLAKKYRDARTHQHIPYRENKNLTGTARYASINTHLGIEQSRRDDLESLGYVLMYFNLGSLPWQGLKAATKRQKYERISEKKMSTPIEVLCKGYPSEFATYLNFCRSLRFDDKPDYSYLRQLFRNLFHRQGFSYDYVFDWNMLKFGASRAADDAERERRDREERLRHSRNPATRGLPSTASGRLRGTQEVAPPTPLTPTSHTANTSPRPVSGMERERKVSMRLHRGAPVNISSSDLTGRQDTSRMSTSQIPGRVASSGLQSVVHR

Assay [8] concerns the target SRSF protein kinase 1 (Homo sapiens) (UniProt Q96SB4). The assay can be described thus: Inhibition of SRPK1 (unknown origin) at 5 uM relative to control.
Assay [9] concerns the target Casein kinase I isoform epsilon (Homo sapiens) (UniProt P49674). Put plainly: Inhibition of CK1epsilon (unknown origin) at 5 uM relative to control.
Assay [10] concerns the target T4, Casein kinase I isoform alpha. Put plainly: Inhibition of recombinant full length human GST-tagged CK1apha expressed in baculovirus at 5 uM using peptide as substrate after 3 hrs by kinase-glo luminescent assay.
Target sequence in this assay (P48729 2-337 limits assumed): as the sequence (P48729 2-337 limits assumed) above
Assay [11] concerns the target T6, Mitogen-activated protein kinase 1 (Homo sapiens, UniProt P28482). The assay can be described thus: Inhibition of N-terminal GST-tagged recombinant full-length human MAPK1 expressed in Escherichia coli using MBP1 as substrate after 3 hrs by kinase-glo luminescent assay relative to control. The procedure, abridged:
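MAPK1 assayed as ERK2 at 1.5 ng/μL with 0.8 μg/μL MBP. ERK buffer: 50 mM Tris, 10 mM MgCl2, 0.5 mM DTT, 1 mM EGTA, pH 7.5. Compound at final 5% DMSO, then ATP (final 5 μM). Incubated 3 h at 30 °C; Kinase-Glo luminescence.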

Assay [12] deals with Mus musculus. Put plainly: Modulation of circadian rhythms in C57BL/6J mouse assessed as lengthening of time period of circadian behavior at 5 mM administered via infusion using osmotic pump by passive infrared sensor analysis. Format: functional. In short, it runs like this: (§2)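 Male C57BL/6J mice, 8 weeks old, entrained to 12 h light:12 h dark and then released into constant darkness. Drug infused continuously into the lateral ventricle by osmotic mini-pump via a stereotaxic cannula (0.2 mm anterior, 1.4 mm lateral, 2.2 mm deep). Artificial cerebrospinal fluid infusion served as control, with buffer infusion afterwards. Movement recorded each minute by passive infrared sensor to derive period.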

Assay [13] has as its target Dual specificity protein kinase CLK2 (Homo sapiens) (UniProt P49760). Put plainly: Inhibition of CLK2 (unknown origin) at 5 uM relative to control.
Assay [14] relates to Mus musculus. Put plainly: Reversible modulation of circadian rhythms in C57BL/6J mouse assessed as lengthening of time period of circadian behavior at 5 mM administered via infusion using osmotic pump followed buffer infusion by passive infrared sensor analysis. Format: functional, organism-based. The procedure, abridged:
as §2

In assay [15] the target is T5, Casein kinase I isoform delta. The assay can be described thus: Inhibition of recombinant N-terminal human GST-tagged CK1delta (1 to 294 residues) expressed in Escherichia coli at 5 uM using RKKKAEpSVASLTSQCSYSS peptide as substrate after 3 hrs by kinase-glo luminescent assay relative to control.
Target sequence in this assay (P48730 whole entry, looked up, the tested form may be a part, canonical isoform): as the sequence (P48730 whole entry, the tested form may be a part, canonical isoform) above
Assay [16] concerns the target SRSF protein kinase 2 (Homo sapiens) (UniProt P78362). The assay can be described thus: Inhibition of SRPK2 (unknown origin) at 5 uM relative to control.
For assay [17], the target named is CDK7/Cyclin H/MNAT1 (Homo sapiens) (UniProt P51946+P50613+P51948). Put plainly: Inhibition of recombinant full length C-terminal human His-tagged CDK7/cyclin H/N-terminal MAT1 expressed in baculovirus expression system at 5 uM using Cdk7/9 peptide as substrate after 3 hrs by kinase-glo luminescent assay relative to control.
Assay [18] concerns the target T4, Casein kinase I isoform alpha. Put plainly: Inhibition of recombinant full length human GST-tagged CK1apha expressed in baculovirus using peptide as substrate after 3 hrs by kinase-glo luminescent assay. The procedure, abridged:
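Reaction held 1 ng/μL CKIα and 50 μM CKI peptide substrate in CKI buffer (40 mM Tris, 10 mM MgCl2, 0.5 mM DTT, 0.1 mg/mL BSA, pH 7.5). Final 5% DMSO from compound. Started with ATP (final 5 μM). Ran 3 h at 30 °C, then Kinase-Glo reagent added and luminescence recorded.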
Target sequence in this assay (P48729 whole entry, canonical isoform): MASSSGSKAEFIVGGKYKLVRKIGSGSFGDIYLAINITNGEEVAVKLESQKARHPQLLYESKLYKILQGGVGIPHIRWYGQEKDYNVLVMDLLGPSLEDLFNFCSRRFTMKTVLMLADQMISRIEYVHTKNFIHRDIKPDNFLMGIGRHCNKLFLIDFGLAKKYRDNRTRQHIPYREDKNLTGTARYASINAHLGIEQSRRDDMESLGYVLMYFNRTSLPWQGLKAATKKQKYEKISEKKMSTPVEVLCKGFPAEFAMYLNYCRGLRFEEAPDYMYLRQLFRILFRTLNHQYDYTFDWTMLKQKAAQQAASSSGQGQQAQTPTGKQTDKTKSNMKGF

Assay [19] has as its target T5, Casein kinase I isoform delta. Put plainly: Inhibition of CK1delta (unknown origin) at 5 uM relative to control.
Target sequence in this assay (P48730 whole entry, looked up, the tested form may be a part, canonical isoform): as the sequence (P48730 whole entry, the tested form may be a part, canonical isoform) above
Assay [20] deals with Cyclin-dependent kinase 7 (Homo sapiens) (UniProt P50613). Put plainly: Inhibition of CDK7 (unknown origin) at 5 uM relative to control.
The next assay has as its target CDK7/Cyclin H/MNAT1 (Homo sapiens, UniProt P50613). The assay can be described thus: Inhibition of recombinant full length C-terminal human His-tagged CDK7/cyclin H/N-terminal MAT1 expressed in baculovirus expression system using Cdk7/9 peptide as substrate after 3 hrs by kinase-glo luminescent assay relative to control. The procedure, abridged:
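CDK7 used at 5 ng/μL with 100 μM Cdk7/9 peptide substrate in CKI buffer (40 mM Tris, 10 mM MgCl2, 0.5 mM DTT, 0.1 mg/mL BSA, pH 7.5). ATP start at final 5 μM, 30 °C for 3 h, Kinase-Glo luminescence read-out.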

The subject of assay [21] is Mus musculus. The assay can be described thus: Modulation of circadian rhythms in C57BL/6J mouse assessed as lengthening of time period of circadian behavior at 15 mM administered via infusion using osmotic pump by passive infrared sensor analysis. Format: functional. In short, it runs like this: as §2
The subject of assay [22] is Mus musculus. Put plainly: Modulation of circadian rhythms in C57BL/6J mouse assessed as lengthening of time period of circadian behavior at 1 mM administered via infusion using osmotic pump by passive infrared sensor analysis. Format: functional. In short, it runs like this:
as §2

In assay [23] the target is T6, Mitogen-activated protein kinase 1. Put plainly: Inhibition of N-terminal GST-tagged recombinant full-length human MAPK1 expressed in Escherichia coli at 5 uM using MBP as substrate after 3 hrs by kinase-glo luminescent assay relative to control.
The test system of assay [24] is Mus musculus. Put plainly: Modulation of circadian rhythms in C57BL/6J mouse assessed as lengthening of time period of circadian behavior at 3 mM administered via infusion using osmotic pump by passive infrared sensor analysis. Format: functional. The procedure, abridged:
as §2

The target of assay [25] is T2, Cyclin-dependent kinase 2. Put plainly: Inhibition of CDK2 (unknown origin) at 5 uM after 3 hrs by kinase-glo luminescent assay relative to control.

Active and inactive are the calls of the source. The rule behind the calls is not given here. Where only a bound is given, the exact number is not on record here.

T1 sequence (P48729 whole entry, looked up, canonical isoform): as the sequence (P48729 whole entry, canonical isoform) above
T1 sequence (P48730 whole entry, looked up, canonical isoform): as the sequence (P48730 whole entry, the tested form may be a part, canonical isoform) above
T6 sequence (P28482 whole entry): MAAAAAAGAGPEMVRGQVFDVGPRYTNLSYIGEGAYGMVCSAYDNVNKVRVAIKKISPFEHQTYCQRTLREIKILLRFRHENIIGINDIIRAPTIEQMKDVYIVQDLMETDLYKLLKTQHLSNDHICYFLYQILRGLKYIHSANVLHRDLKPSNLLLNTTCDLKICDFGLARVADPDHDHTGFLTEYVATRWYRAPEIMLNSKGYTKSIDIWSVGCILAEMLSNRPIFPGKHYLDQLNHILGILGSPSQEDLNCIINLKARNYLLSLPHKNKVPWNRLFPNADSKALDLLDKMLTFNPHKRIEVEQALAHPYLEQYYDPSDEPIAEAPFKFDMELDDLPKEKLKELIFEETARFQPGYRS
CDK7/Cyclin H/MNAT1, sequence (P51946 whole entry): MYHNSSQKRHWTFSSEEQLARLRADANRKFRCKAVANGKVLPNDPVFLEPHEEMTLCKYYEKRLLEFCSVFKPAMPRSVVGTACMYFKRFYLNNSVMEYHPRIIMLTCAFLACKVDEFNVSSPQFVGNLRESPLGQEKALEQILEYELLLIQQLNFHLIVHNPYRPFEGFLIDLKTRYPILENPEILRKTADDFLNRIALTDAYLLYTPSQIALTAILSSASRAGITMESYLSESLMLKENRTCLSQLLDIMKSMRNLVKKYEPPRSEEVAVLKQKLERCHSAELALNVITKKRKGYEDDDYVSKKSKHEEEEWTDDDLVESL
CDK7/Cyclin H/MNAT1, sequence (P50613 whole entry): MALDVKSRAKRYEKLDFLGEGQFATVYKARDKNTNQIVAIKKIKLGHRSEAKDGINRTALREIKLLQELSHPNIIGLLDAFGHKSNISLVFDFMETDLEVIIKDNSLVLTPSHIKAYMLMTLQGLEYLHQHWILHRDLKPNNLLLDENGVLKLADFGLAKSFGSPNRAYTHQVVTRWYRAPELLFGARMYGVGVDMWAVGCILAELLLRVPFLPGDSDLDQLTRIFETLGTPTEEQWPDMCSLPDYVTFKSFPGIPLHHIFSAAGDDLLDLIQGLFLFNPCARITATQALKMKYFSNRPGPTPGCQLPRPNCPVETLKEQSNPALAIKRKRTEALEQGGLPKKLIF
CDK7/Cyclin H/MNAT1, sequence (P51948 whole entry, further chain): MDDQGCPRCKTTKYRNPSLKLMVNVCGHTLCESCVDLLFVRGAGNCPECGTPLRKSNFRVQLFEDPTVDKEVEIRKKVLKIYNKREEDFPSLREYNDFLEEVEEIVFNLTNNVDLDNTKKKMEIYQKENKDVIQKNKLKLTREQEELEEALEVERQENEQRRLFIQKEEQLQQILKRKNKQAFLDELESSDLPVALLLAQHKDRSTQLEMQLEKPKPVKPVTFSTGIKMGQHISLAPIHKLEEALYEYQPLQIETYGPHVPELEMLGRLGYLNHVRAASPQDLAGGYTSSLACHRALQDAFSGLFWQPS
Cyclin-dependent kinase 7 (Homo sapiens), sequence (P50613 whole entry): as the sequence (P50613 whole entry) above
SRSF protein kinase 2 (Homo sapiens), sequence (P78362 whole entry, looked up): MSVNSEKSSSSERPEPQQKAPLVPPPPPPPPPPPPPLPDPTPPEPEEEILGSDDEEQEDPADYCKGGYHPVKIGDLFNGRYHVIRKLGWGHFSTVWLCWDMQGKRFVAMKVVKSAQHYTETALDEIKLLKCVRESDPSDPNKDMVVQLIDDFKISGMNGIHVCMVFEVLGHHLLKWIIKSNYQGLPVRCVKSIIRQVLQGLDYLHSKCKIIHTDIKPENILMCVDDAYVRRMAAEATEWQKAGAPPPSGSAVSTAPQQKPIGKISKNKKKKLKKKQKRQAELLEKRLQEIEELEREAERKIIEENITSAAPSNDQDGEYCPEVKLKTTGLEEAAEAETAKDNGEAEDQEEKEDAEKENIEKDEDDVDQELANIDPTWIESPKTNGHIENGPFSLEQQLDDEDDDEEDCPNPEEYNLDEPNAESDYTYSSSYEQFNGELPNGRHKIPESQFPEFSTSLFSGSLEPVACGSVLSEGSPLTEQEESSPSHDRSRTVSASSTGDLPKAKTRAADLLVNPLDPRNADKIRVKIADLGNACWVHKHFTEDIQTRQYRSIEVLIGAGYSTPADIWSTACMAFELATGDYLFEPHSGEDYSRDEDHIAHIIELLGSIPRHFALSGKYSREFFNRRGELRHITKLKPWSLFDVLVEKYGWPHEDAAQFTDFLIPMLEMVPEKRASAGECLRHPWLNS

`CC[C@H](CO)Nc1nc(NCc2ccccc2)c2ncn(C(C)C)c2n1`: the EC was found to be 0.96 µM in assay [1] and 9 µM in assay [2].
As for `CC(C1CC1)n1cnc2c(NCc3cccc(C(F)(F)F)c3)nc(NCCN(C)C)nc21` (centres undefined), the IC50 in assay [3] worked out at 37 µM; in [7], 3.6 µM; in assay [11], 850 µM; in assay [18] it was 1.8 µM; at CDK7/Cyclin H/MNAT1 it was 2.4 µM. Besides, the inhibition in assay [4], in assay [5], in assay [6], in assay [9], in [19] and in assay [20] was > 50% each time. Moreover, the inhibition entry in assay [8], in assay [10], in [13], in assay [15], in [16] and in assay [17] was “Active” each time. Also, the values for the EC in assay [1] and in assay [2] were 0.022 µM and 0.32 µM, respectively. Besides, the Time in the assay with Mus musculus [12] and in the assay with Mus musculus [21] was 0.15 h throughout. The outcome with Mus musculus [14] was Active.
Consider `CC(C)n1cnc2c(NCc3cccc(C(F)(F)F)c3)nc(NCCN3CCOCC3)nc21`, for which the EC in [1] was 1.65 µM; in assay [2], 9.33 µM.
For `CCCCOc1nc(NCc2cccc(C(F)(F)F)c2)c2ncn(C(C)C)c2n1`, in that order: 6.39 µM and 23.4 µM.
For `CC(C)Oc1nc(NCc2cccc(C(F)(F)F)c2)c2ncn(C(C)C)c2n1`, in that order: 0.39 µM and 2.75 µM.
In the same order, the values of `CC[C@H](CO)Nc1nc(NCc2cccc(C(F)(F)F)c2)c2ncn(C(C)C)c2n1` are 0.38 µM and 3.76 µM.
As for `CC(C1CC1)n1cnc2c(N(C)Cc3cccc(C(F)(F)F)c3)nc(NCCN(C)C)nc21` (centres undefined), the EC result in [1] and in [2] was “inactive” in each case.
In the case of `CC(C1CC1)n1cnc2c(OCc3cccc(C(F)(F)F)c3)nc(NCCN(C)C)nc21` (centres undefined), the EC entry in assay [1] and in [2] was “inactive” in each case.
Consider `COCC1CCCN1c1nc(NCc2cccc(C(F)(F)F)c2)c2ncn(C(C)C)c2n1` (centres undefined), for which the EC result in assay [1] and in assay [2] was “inactive” in each case.
As for `COc1nc(NCc2cccc(C(F)(F)F)c2)c2ncn(C(C)C)c2n1`, the EC amounted to 0.32 µM in assay [1] and 2.39 µM in assay [2].
In the same order, the values of `CC(C)n1cnc2c(NCc3cccc(C(F)(F)F)c3)nc(N3CCCN(C)CC3)nc21` are 0.68 µM and 5.8 µM.
Turning to `CC(C)n1cnc2c(NCc3cccc(C(F)(F)F)c3)nc(N3CCC(O)CC3)nc21`, the EC in assay [1] came out at 1.98 µM; in assay [2], 10.4 µM.
In the same order, the values of `CC(C)n1cnc2c(NCc3cccc(C(F)(F)F)c3)nc(NCCN(C)C)nc21` are 0.09 µM and 0.9 µM.
For `CC(C)n1cnc2c(NCc3cccc(C(F)(F)F)c3)nc(NC3CC3)nc21`, in that order: 1.62 µM and 3.04 µM.
In the same order, the values of `CC(C1CC1)n1cnc2c(NCc3cccc(C(F)(F)F)c3)ncnc21` (centres undefined) are 0.09 µM and 0.9 µM.
As for `CC(C)n1cnc2c(NCc3cccc(C(F)(F)F)c3)ncnc21`, the IC50 in assay [3] came to 13 µM; in [7], 12 µM; in [11], 59 µM; in [18] it was 12 µM; at CDK7/Cyclin H/MNAT1 it was 32 µM. In addition, the Time amounted to 0.05 h in the assay on Mus musculus [22], 0.1 h in the assay with Mus musculus [12], 0.1 h with Mus musculus [24] and 0.15 h with Mus musculus [21]. For the same compound, the EC came out at 0.39 µM in assay [1] and 3.4 µM in assay [2]. In addition, the inhibition in [10], in [23], in assay [15], in [17] and in assay [25] was > 30% throughout.
`CC(C)n1cnc2c(NCc3cccc(C(F)(F)F)c3)nc(N3CCN(C)CC3)nc21`: the figures for the EC in [1] and in [2] were 0.9 µM and 3.66 µM, respectively.
On to `CC(=O)N1CCN(c2nc(NCc3cccc(C(F)(F)F)c3)c3ncn(C(C)C)c3n2)CC1`, for which the figures for the EC in [1] and in assay [2] were 1.03 µM and 5.7 µM, respectively.
In the same order, the values of `CC(C)n1cnc2c(NCc3cccc(C(F)(F)F)c3)nc(NCCN)nc21` are 0.58 µM and 5.23 µM.
`CC(C)n1cnc2c(NCc3cccc(C(F)(F)F)c3)nc(NCc3ccccc3)nc21`: the EC result in assay [1] and in assay [2] was “inactive” throughout.
